# Reference: ChEMBL document CHEMBL4732101, “Novel quinolone-based potent and selective HDAC6 inhibitors: Synthesis, molecular modeling studies and biological investigation” (Eur J Med Chem, 2021)
# Calls of active or inactive are those of the source. The rule behind the calls is not given here.
# Legend:
# [1] = biological target: T1, Protein deacetylase HDAC6 (Homo sapiens, UniProt Q9UBN7); assay: Inhibition of recombinant human full length N-terminal GST-tagged HDAC6 expressed in baculovirus infected Sf9 cells using Z-(Ac)Lys-AMC as substrate measured after 90 mins by fluorescence assay
# T1 sequence (Q9UBN7 whole entry): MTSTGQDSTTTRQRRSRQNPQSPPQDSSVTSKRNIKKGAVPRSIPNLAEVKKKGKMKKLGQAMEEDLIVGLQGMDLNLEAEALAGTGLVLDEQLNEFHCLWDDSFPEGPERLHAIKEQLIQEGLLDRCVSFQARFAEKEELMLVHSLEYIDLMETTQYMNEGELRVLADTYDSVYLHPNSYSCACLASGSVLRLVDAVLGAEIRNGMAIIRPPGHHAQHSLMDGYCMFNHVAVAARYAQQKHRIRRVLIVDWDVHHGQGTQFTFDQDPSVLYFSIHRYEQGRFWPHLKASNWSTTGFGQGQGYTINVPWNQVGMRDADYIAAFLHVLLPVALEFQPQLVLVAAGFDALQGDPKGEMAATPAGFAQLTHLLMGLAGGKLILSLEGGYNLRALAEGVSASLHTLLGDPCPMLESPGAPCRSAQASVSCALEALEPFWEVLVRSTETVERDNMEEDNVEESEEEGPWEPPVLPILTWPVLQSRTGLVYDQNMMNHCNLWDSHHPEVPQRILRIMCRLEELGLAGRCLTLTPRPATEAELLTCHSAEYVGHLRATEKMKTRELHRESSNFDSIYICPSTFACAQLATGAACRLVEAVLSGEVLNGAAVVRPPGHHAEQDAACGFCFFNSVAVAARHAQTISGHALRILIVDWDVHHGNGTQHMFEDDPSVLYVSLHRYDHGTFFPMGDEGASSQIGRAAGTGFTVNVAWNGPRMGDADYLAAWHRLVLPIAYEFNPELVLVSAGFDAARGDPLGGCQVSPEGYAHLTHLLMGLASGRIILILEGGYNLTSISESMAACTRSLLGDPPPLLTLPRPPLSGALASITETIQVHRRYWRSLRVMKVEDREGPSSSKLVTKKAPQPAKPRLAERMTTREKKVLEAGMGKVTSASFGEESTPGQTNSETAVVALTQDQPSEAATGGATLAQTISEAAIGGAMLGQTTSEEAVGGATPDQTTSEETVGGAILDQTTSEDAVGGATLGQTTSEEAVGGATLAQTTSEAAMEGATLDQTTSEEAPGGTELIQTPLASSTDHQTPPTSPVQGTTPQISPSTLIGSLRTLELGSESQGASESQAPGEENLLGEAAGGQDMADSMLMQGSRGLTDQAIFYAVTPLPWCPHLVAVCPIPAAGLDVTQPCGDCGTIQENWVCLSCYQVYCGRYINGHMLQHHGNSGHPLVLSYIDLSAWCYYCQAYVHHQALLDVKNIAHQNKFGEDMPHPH
# Histone deacetylase 1 = Histone deacetylase 1 (Homo sapiens, UniProt Q13547); assay: Inhibition of recombinant human C-terminal FLAG/His-tagged HDAC1 (1 to 482 residues) expressed in Sf9 insect cells using Z-(Ac)Lys-AMC as substrate measured after 90 mins by fluorescence assay
# Outline: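 Incubated with inhibitor in DMSO and fluorogenic substrate Z-(Ac)Lys-AMC (126 µM, as added) for 90 min at 37 °C. Stopped with trichostatin A plus trypsin for 30 min at 37 °C; fluorescence read at ex 390/em 460 nm.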
# [2] = biological target: T2, Protein deacetylase HDAC6 (Homo sapiens) (UniProt Q9UBN7); assay: Inhibition of HDAC6 in human HCT-116 cells assessed as increase in alpha-tubulin acetylation at 10 uM measured after 12 to 24 hrs by Western blot analysis relative to control; format: cell-based; conditions: time 12-24 hrs
# T2 sequence (whole entry): T1 sequence (Q9UBN7 whole entry)
# Outline: (§1)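 HCT-116 or U937 cells treated at 10 µM for 12 and 24 h. […] Western blot used 40 µg total protein or 5 µg acid-extracted histone. Blots probed for cleaved PARP, acetylated tubulin, H3K9/14ac and Hsp90(AcLys294), normalized to GAPDH or H4. Compared with control cells by one-way ANOVA and Dunnett's test.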
# [3] = Inhibition of HDAC1/2/3/8 in human U-937 cells assessed as increase in H3K9/14 acetylation at 10 uM measured after 12 to 24 hrs by Western blot analysis; format: cell-based; conditions: u-937, 10 µM, time 12-24 hrs; outline: as §1
# HCT-116 [4] = assay: Cytotoxicity against human HCT-116 cells assessed as reduction in cell viability measured after 24 hrs by MTT assay; format: functional, cell-based; conditions: HCT-116, 24 h
# Outline: (§2)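 HCT-116 cells grown in DMEM with 10% FBS, 2 mM L-glutamine and antibiotics. 2.5×10^4 cells/well treated in triplicate at 50, 25, 10, 5 and 1 µM for 12, 24 or 48 h. Then MTT 0.5 mg/ml for 3 h, supernatant removed, formazan dissolved in isopropanol, absorbance read at 570 nm. IC50 derived from the concentration series.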
# U-937 [5] = assay: Cytotoxicity against human U-937 cells assessed as reduction in cell proliferation at 50 uM measured after 48 hrs by MTT assay relative to control; format: functional; design: scale not given: the % may be the effect or the level left
# Outline: (§3)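 U937 cells grown in RPMI-1640 with 10% FBS, 2 mM L-glutamine and penicillin-streptomycin. 2.5×10^4 cells/well treated in triplicate at 50, 25, 10, 5 and 1 µM for 12, 24 or 48 h. MTT 0.5 mg/ml added for 3 h, plate centrifuged 5 min at 1200 rpm, crystals dissolved in isopropanol, A570 read. IC50 derived from the concentration series.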
# HCT-116 [6] = assay: Cytotoxicity against human HCT-116 cells assessed as cell viability at 50 uM measured after 48 hrs by MTT assay relative to control; format: functional; conditions: read-out: Activity; outline: as §2
# [7] = biological target: T2, Protein deacetylase HDAC6 (Homo sapiens); assay: Inhibition of HDAC6 in human HCT-116 cells assessed as increase in Hsp90(AcLys294) acetylation at 10 uM measured after 12 to 24 hrs by Western blot analysis; format: cell-based; conditions: time 12-24 hrs; outline: as §1
# HCT-116 [8] = assay: Cytotoxicity against human HCT-116 cells assessed as reduction in cell viability measured after 48 hrs by MTT assay; format: functional, cell-based; conditions: HCT-116, 48 h; outline: as §2
# U-937 [9] = assay: Cytotoxicity against human U-937 cells assessed as reduction in cell viability measured after 48 hrs by MTT assay; format: functional, cell-based; conditions: U-937, 48 h; outline: as §3
# [10] = biological target: T2, Protein deacetylase HDAC6 (Homo sapiens); assay: Inhibition of HDAC6 in human U-937 cells assessed as increase in Hsp90(AcLys294) acetylation at 10 uM measured after 12 to 24 hrs by Western blot analysis; format: cell-based; conditions: time 12-24 hrs; outline: as §1
# [11] = Inhibition of HDAC1/2/3/8 in human HCT-116 cells assessed as increase in H3K9/14 acetylation at 10 uM measured after 12 to 24 hrs by Western blot analysis relative to control; format: cell-based; conditions: hct-116, 10 µM, time 12-24 hrs; outline: as §1
# [12] = biological target: T2, Protein deacetylase HDAC6 (Homo sapiens); assay: Inhibition of HDAC6 in human U-937 cells assessed as increase in alpha-tubulin acetylation at 10 uM measured after 12 to 24 hrs by Western blot analysis relative to control; format: cell-based; conditions: time 12-24 hrs; outline: as §1
# [13] = Mutagenicity in Salmonella typhimurium TA100 at 5 to 230 uM measured after 90 mins in presence of rat liver S9 fraction by Ames test; format: toxicity, subcellular; conditions: salmonella enterica subsp. enterica serovar typhimurium, s9, 1.5 h, dose 5-230 µM
# [14] = Mutagenicity in Salmonella typhimurium TA98 at 5 to 230 uM measured after 90 mins in absence of rat liver S9 fraction by Ames test; format: toxicity; conditions: salmonella enterica subsp. enterica serovar typhimurium, 1.5 h, dose 5-230 µM
# [15] = Mutagenicity in Salmonella typhimurium TA100 at 5 to 230 uM measured after 90 mins in absence of rat liver S9 fraction by Ames test; format: toxicity; conditions: salmonella enterica subsp. enterica serovar typhimurium, s9, 1.5 h, dose 5-230 µM
# NIH3T3 = assay: Cytotoxicity against mouse NIH/3T3 cells assessed as reduction in cell viability after 24 hrs by neutral red uptake assay; format: cell-based; conditions: NIH3T3, 24 h
# Outline: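 NIH3T3 fibroblasts seeded at 5 x 10^4 per well and cultured 24 h at 37 °C, 5% CO2. DMSO-solubilized samples added at 8 to 160 µM for 24 h; medium as negative control. Neutral Red medium applied 3 h, dye desorbed in acetic acid/ethanol, absorbance read at 540 nm. Three experiments, six replicates per concentration; viability normalized to % control.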
# Histone deacetylase 8 = biological target: T3, Histone deacetylase 8 (Homo sapiens, UniProt Q9BY41); assay: Inhibition of recombinant human HDAC8 using Fluor-de-Lys as substrate measured after 1 hr by fluorescence assay
# T3 sequence (Q9BY41 whole entry): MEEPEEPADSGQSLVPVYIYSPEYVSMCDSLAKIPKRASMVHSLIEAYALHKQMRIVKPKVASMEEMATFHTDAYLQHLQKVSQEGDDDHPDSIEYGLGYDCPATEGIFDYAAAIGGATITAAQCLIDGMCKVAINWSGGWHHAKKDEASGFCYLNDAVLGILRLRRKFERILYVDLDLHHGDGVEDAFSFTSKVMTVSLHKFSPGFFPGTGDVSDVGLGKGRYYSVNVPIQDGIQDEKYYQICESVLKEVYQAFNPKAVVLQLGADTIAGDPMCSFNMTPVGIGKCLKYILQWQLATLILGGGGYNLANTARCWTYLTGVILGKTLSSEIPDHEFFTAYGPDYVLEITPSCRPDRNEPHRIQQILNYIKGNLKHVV
# [16] = Mutagenicity in Salmonella typhimurium TA98 at 5 to 230 uM measured after 90 mins in presence of rat liver S9 fraction by Ames test; format: toxicity, subcellular; conditions: salmonella enterica subsp. enterica serovar typhimurium, s9, 1.5 h, dose 5-230 µM
# [17] = Solubility of compound in pH 3 buffer at 250 uM measured after 24 hrs by HPLC/UV/DAD method; format: physicochemical; conditions: pH 3, 24 h
# Outline: (§4)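 10 mM DMSO stock diluted to 250 µM (2.5% DMSO) in 50 mM acetic acid, pH 3.0, and shaken 24 h at 25 °C. For solubility, samples filtered, diluted 1:2, quantified by HPLC-UV at 254 nm against a standard. For stability, percent remaining taken as the 24 h peak area over the T0 peak area. Triplicate analyses averaged.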
# [18] = Stability of compound in pH 3 buffer assessed as parent compound remaining at 250 uM measured after 24 hrs by HPLC/UV/DAD method; format: physicochemical; conditions: read-out: Stabilty; outline: as §4
# Sequence of Histone deacetylase 1 (Q13547 whole entry, the tested form may be a part): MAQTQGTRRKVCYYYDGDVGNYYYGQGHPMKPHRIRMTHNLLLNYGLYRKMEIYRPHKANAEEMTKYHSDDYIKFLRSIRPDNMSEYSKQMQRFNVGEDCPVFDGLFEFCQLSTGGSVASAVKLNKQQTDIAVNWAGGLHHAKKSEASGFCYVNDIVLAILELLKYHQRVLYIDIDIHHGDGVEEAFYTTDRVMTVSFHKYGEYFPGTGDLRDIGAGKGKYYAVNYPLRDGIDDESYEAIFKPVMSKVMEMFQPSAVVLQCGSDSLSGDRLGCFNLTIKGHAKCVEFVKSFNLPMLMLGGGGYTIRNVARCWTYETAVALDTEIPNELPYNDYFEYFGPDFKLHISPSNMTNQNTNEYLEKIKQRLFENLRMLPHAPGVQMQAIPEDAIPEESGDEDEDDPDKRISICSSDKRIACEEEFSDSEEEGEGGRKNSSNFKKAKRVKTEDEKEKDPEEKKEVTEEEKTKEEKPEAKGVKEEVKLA
structure (smiles),measurement,setting,value
Cn1c(=O)c(OCc2ccc(C(=O)NO)cc2)c(-c2cccnc2)c2ccccc21,IC50,[1],46 nM
same,IC50,Histone deacetylase 1,5.01 µM
O=C(NO)c1ccc(COc2c(-c3ccccc3)c3ccccc3[nH]c2=O)cc1,fold change (FC),[2],> 9
same,inhibition (INH),[3],Active
same,IC50,HCT-116 [4],33.4 µM
same,IC50,[1],147 nM
same,Activity,U-937 [5],60%
same,IC50,Histone deacetylase 1,6.6 µM
same,viability at 50 µM,HCT-116 [6],10%
same,inhibition,[7],Active
same,IC50,HCT-116 [8],15 µM
same,IC50,U-937 [9],27.9 µM
same,inhibition,[10],Active
same,fold change (FC),[11],2
same,fold change (FC),[12],> 9
Cn1c(=O)c(OCc2ccc(C(=O)NO)cc2)c(C2CCCCC2)c2ccccc21,Activity,[13],Non-Toxic
same,Activity,[14],Non-Toxic
same,Activity,[15],Non-Toxic
same,IC50,NIH3T3,18 µM
same,IC50,[1],33 nM
same,IC50,Histone deacetylase 1,3 µM
same,IC50,Histone deacetylase 8,1640 nM
same,Kapp,"Histone deacetylase 8; human, 1 h",1.93 µM
same,Activity,[16],Non-Toxic
O=C(NO)c1ccc(COc2c(-c3ccccc3)c3ccccc3n(Cc3ccncc3)c2=O)cc1,IC50,[1],84.1 nM
same,IC50,Histone deacetylase 1,1.2 µM
same,solubility,[17],Soluble
same,"remaining at 24 h, 250 µM",[18],> 95%
